Screens deposited in PubChem by several laboratories.
FLuc act counter: FLuc activators, initial screening, artefact control for FLuc-dependent activation tests, biochemical, ATPlite luminescence. Luciferin 4-monooxygenase (Photinus pyralis), P08659. ATPlite luciferase biochemical, 10 min; 0 = ATP-free wells, 1 = DMSO control. activation factor at 10 µM. 200,000 tested, under 10 active. AID 1027, 2008;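 active = luciferase activation factor, scaled between plate controls, of at least 2 with compound at 10 µM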
Target sequence (P08659 whole entry, looked up): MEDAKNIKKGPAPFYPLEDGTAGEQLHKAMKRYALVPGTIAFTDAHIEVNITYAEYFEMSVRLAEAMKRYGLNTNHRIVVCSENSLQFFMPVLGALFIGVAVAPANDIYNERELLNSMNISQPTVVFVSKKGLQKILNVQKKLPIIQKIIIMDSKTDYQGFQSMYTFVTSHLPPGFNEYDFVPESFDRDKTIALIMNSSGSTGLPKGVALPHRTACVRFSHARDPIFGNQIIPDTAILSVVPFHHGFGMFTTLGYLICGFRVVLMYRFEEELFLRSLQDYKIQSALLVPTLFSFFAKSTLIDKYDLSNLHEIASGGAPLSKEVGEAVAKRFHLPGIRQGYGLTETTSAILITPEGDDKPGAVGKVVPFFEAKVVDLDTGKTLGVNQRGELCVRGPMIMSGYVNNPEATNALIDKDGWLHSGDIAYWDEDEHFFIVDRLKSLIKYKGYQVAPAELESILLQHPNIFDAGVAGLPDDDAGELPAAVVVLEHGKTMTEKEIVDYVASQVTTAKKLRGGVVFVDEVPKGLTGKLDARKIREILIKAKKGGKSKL
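Assay system: Luciferase/luciferin detection reagent, cell-free biochemical luciferase assay / Read-out: luciferase activation / Benchmarks: No-ATP low control, compound-free enzyme-plus-ATP high control / Medium: PBS buffer for ATP / Detection: luminescence measurement of luciferase light output / Schedule: 10 min at ambient temperature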
STAT1 activator: STAT1 signaling activators, primary screen, cell-based, HTS, luciferase reporter. NIH 3T3 STAT1-luciferase reporter, IFN-gamma, luminescence; 100% = IFN-gamma alone, no compound. activation (% of control), % at 5.5 µM. 200,000 compounds, 2.6% hits;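 active = activation above the screen-wide mean activation plus 3 SD, cut at about 130% in these data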;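 also: raw ratio to IFN-gamma control signal so 100% means no change and 0% no light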
NF-kB neuron act: activators of NF-kB expression in neurons, primary screen, cell-based, HTS; human neuronal cells, NF-kB reporter expression; stronger effect = higher value; fold change at 12.5 µM; 190,000 compounds, 1.6% hits; AID 1239, 2008; in the data active = fold change above about 3.3
FLuc inhib CS: firefly luciferase enzyme inhibitors, primary screen, artefact control for luciferase-based inhibitor screens, biochemical, luminescence, ATPLite. 10 min. inhibition, % at 10 µM. AID 1006, 2008. 200,000 compounds, 1.5% hits;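 active = inhibition above about 50% when tested at 10 µM, limit read from the data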
Pf gametocyte: late stage P. falciparum gametocyte viability inhibitors, primary screen, ATP luminescence, HTS. P. falciparum stage V gametocytes, 24 h. inhibition, % at 10.9 µM. 150,000 compounds, 0.065% hits. AID 743093, 2013;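 active = inhibition above the mean plus 3 SD of compounds within the control limits, set per campaign, cut at about 38% in these data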;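 also: 0% = DMSO wells and 100% = medium only without gametocytes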
APP 5'UTR act: activators of APP 5'UTR luciferase reporter, primary screen, SH-SY5Y cells | SH-SY5Y APP 5'UTR luciferase reporter, luminescence; zero percent = DMSO vehicle wells | AID 1276, 2008 | activation, % at 2 µM | 190,000 compounds, 1% hits;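 active = activation above a set limit, based on mean plus 3 SD of controls, cut at about 140% in these data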
STAT1 act conf: STAT1 signaling activators, confirmation, cell-based, HTS, luciferase reporter. shares compounds with STAT1 activator. NIH 3T3 STAT1-luciferase reporter, IFN-gamma potentiation, luminescence; 100% = IFN-gamma EC80 alone, no compound. 1,200 compounds, 97% hits. activation (% of control), % at 5.7 µM;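 active = activation above a set limit carried over from the earlier primary STAT1 screen, cut at about 140% in these data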;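 also: simple ratio to median IFN-gamma plus DMSO wells so 0% means no light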
NFkB act: NF-kB reporter activators, TNF-alpha stimulated, counter-screen for STAT1 activator project, cell-based, HEK293T, luciferase luminescence. shares compounds with STAT1 activator. 100% = TNF-alpha with vehicle only. 1,200 compounds, 43% hits. activation (% of control), % at 5.7 µM. AID 1306, 2008;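 active = activation above the mean of solvent-only control wells plus 3 SD, set per campaign, cut at about 130% in these data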;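 also: TNF-alpha given at a submaximal dose yielding about 80% of full reporter signal; values are well signal over median control so 100% means no change and 0% no light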
STAT3 act STAT1c: STAT3 reporter activation by STAT1 hits, confirmation, counter-screen for STAT1 activator project, U3A cells, luciferase, luminescence; activation (% of control), % at 5.7 µM; AID 1316, 2008; IL-6; cells lack STAT1; 100 = IL-6 alone, no compound effect; shares compounds with STAT1 activator; 1,200 compounds, 46% hits;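 active = activation above the solvent-only control well mean plus 3 SD, set per plate batch, cut at about 110% in these data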;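 also: 0% = no luminescence and 100% = median IL-6 plus DMSO wells; higher means more STAT3 reporter activation so hits are non-selective activators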
* = called active by the depositor; / = not tested or not shown. An excerpt weighted towards active compounds, which were near 3.5% of everything screened.

SMILES	FLuc act counter	STAT1 activator	NF-kB neuron act	FLuc inhib CS	Pf gametocyte	APP 5'UTR act	STAT1 act conf	NFkB act	STAT3 act STAT1c
CCOc1ccc(N/C(C)=C\C(=O)c2ccc3c(c2)OCCO3)cc1	0.9	156*	3.4*	13	11	36	220*	134*	105
CCC(=O)c1ccc(OCc2ccc(C(=O)OC)cc2)c(OC)c1	1.1	98	1.2	-8	13	-3	/	/	/
CCOc1ccc(OCc2ccc(C(=O)N/N=C(\C)c3ccccn3)cc2)cc1	1	169*	2.1	2	5	-78	146*	188*	91
Cc1cccnc1NC(=O)c1cc2ccccc2oc1=O	0.5	156*	4.2*	50	5	176*	191*	117	117*
CC1Cc2cc(-c3csc(N)n3)ccc2O1 (stereo unspecified)	/	/	/	/	7	/	/	/	/
CCN(CC)c1ccc(N=Nc2nn(C)c(C)c2[N+](=O)[O-])cc1	0.2	178*	5.7*	76*	-13	142*	222*	140*	107
N#Cc1ccccc1CCN1C(=O)c2ccccc2C1=O	/	/	/	/	17	/	/	/	/
c1ccc(-c2csc(N3CCSCC3)n2)cc1	0.8	160*	2.5	22	-9	35	129*	126	96
Cc1cccc(C(=O)Nc2sc3c(c2C(=O)O)CCC3)c1	/	/	/	/	-15	/	/	/	/
Cc1ccc(C(=O)N2CCN(c3ncnc4c(-c5ccccc5)nsc34)CC2)cc1	1.1	100	0.98	-10	/	0	/	/	/
COc1ccc(S(=O)(=O)NCC(=O)NCCc2ccc(OC)c(OC)c2)cc1	/	/	/	/	14	/	/	/	/
C=CCn1c(C)nc2ccccc2c1=O	1	94	0.95	-1	/	12	/	/	/
CSCC(=O)Nc1nc(-c2ccc3c(c2)OCCO3)cs1	0.8	158*	4.8*	16	-10	153*	189*	139*	114*
COc1ccc2c(c1)OC[C@H]1[C@H]2N2C(=O)CN(CCc3c[nH]c4ccccc34)C(=O)[C@@]2(C)[C@H]1c1ccccc1	/	/	/	/	8	/	/	/	/
NC(N)=Nc1nc2cc([N+](=O)[O-])ccc2o1	0.9	107	1.3	7	-19	10	/	/	/
c1ccc(OCc2cc(-c3ccccc3)no2)cc1	0.8	152*	2	20	-3	59	169*	131	99
Clc1ccc(-c2cn3c(n2)SCC3)cc1	0.8	158*	4.8*	24	-3	153*	183*	137*	122*
CC(C)=CC(=O)Nc1nc2ccc([N+](=O)[O-])cc2s1	1	181*	2.2	3	20	36	180*	126	107
Cc1ccc(NC(=O)c2ccc(OC(=O)COc3cccc(Cl)c3)cc2)cc1	1	154*	1.6	0	-1	111	170*	129	111*
Cc1ccc(-n2ncc3c(NCc4ccco4)ncnc32)cc1C	0.9	154*	4.7*	10	/	129	181*	140*	106
Cc1ccc(O)c(C2=Nc3ccccc3N=C(c3ccc([N+](=O)[O-])cc3)C2)c1	1	108	1.4	-3	-48	70	/	/	/
COc1cc(SC)ccc1C(=O)Nc1ncc(Cl)cc1Cl	0.7	151*	3.8*	27	11	142*	174*	125	94
O=C(c1ccccc1)c1c2c(cc3sc4ccccc4[n+]13)-c1cccc3cccc-2c13	1.1	84	2.5	-7	-3	36	/	/	/
CC(=O)Nc1ccc(N=Nc2ccc(O)cc2)cc1	0.5	152*	9.2*	46	/	81	155*	124	111*
Cc1cccc(Nc2nc(-c3ccc(F)cc3)cs2)n1	/	/	/	/	-5	/	/	/	/
SMILES	FLuc act counter	STAT1 activator	NF-kB neuron act	FLuc inhib CS	Pf gametocyte	APP 5'UTR act	STAT1 act conf	NFkB act	STAT3 act STAT1c
Cc1ccccc1NC(=O)C(=O)NC(C)CCc1ccccc1 (stereo unspecified)	1	102	1.2	0	6	-11	/	/	/
CC(C)NS(=O)(=O)c1ccc(CCC(=O)NCc2cccnc2)cc1	1	94	1.4	-2	/	4	/	/	/
Cc1nc2ccccn2c1C(=O)N/N=C/c1cc(C)n(-c2ccc(Cl)cc2)c1C	0.9	102	0.95	7	23	13	/	/	/
Cc1ccc2oc(C(=O)N3CCN(CC(=O)NC(C)C)CC3)c(C)c2c1	/	/	/	/	3	/	/	/	/
N/C(=N\OC(=O)c1ccc2c(c1)OCO2)c1cccc([N+](=O)[O-])c1	0	153*	3.2	96*	/	85	198*	126	118*
Cc1ccc(NC(=O)c2cc(C(=O)c3cc(Cl)ccc3O)cn(-c3ccc(C)cc3)c2=O)cc1	1.1	100	0.89	-5	/	16	/	/	/
CC(C)c1ccc(NC(=O)c2snc3ccc(Cl)cc23)cc1	1	158*	2.3	3	/	120	194*	126	139*
CC(=O)C(/C=N/c1cc(-c2ccc(C)cc2)nn1-c1ccccc1)=C(\C)O	0.8	159*	2.1	18	/	97	161*	127	94
O=C(NCCCN1CCOCC1)C(=O)NCc1ccc(Cl)cc1	1	93	1.2	-2	-6	-1	/	/	/
Cc1cc(Br)ccc1NC(=O)C1C2CCC(O2)C1C(=O)O (stereo unspecified)	/	/	/	/	-7	/	/	/	/
COc1ccc(/C=C2\SC(=O)N(CCNC(=O)C3CC4C=CC3C4)C2=O)cc1 (stereo unspecified)	0.8	159*	9.5*	20	-10	202*	146*	150*	134*
COc1ccccc1-c1nc2ccccc2nc1-c1ccccc1OC	1	93	0.95	-4	8	/	/	/	/
CC(=O)OCCCN1c2ccccc2Nc2nnc(-c3ccccc3)cc21	0.5	158*	2.1	48	2	171*	192*	127	95
O=C(CCn1cccc1)Nc1cc(F)ccc1F	1.1	101	1	-7	/	-11	/	/	/
